Results from ChEMBL document CHEMBL1130189, “Anionic- and lipophilic-mediated surface binding inhibitors of human leukocyte elastase” (J Med Chem, 1997).

T1: Neutrophil elastase (Homo sapiens, UniProt P08246)
T1 sequence (P08246 whole entry): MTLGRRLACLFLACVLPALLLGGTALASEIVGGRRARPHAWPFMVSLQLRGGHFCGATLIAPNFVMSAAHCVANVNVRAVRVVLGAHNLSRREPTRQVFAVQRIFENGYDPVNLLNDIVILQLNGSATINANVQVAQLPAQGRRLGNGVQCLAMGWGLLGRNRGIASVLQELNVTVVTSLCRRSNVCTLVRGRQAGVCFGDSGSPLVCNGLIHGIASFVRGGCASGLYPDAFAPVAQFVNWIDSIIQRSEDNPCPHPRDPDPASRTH

T2: Cathepsin G (Homo sapiens, UniProt P08311)
T2 sequence (P08311 whole entry): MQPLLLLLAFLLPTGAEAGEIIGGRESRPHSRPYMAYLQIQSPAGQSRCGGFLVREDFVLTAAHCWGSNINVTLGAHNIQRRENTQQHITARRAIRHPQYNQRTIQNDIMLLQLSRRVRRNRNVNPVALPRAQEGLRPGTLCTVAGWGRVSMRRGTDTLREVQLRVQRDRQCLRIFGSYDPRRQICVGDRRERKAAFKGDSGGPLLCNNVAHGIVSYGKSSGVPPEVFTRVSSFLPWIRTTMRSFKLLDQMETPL

T3: Neutrophil elastase (Homo sapiens) (UniProt P08246)
T3 sequence (whole entry): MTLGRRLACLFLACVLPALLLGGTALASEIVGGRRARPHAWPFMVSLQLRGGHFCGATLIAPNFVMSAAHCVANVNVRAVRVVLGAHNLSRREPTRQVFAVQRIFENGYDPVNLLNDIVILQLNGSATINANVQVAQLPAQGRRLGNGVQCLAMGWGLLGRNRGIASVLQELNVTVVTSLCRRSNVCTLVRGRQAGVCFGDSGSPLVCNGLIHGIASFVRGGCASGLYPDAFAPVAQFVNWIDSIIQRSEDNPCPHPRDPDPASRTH


Columns and labels:
Prothrombin = Prothrombin (Homo sapiens, UniProt P00734); assay: Inhibition of thrombin at pH 7.5 in HEPES buffer containing 200 mM NaCl with substrate Bz-Phe-Val-Arg-pNA.
Summary of the method: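 Reaction started with enzyme after >10 min equilibration. A405 rise recorded 15 min. Eight compound levels over a 200-fold range. Ki from competitive-model fit of vi/vc.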

Neutrophil elastase [1] = biological target: T1, Neutrophil elastase; assay: Inhibitory activity against human leukocyte elastase
Cathepsin G = biological target: T2, Cathepsin G; assay: Inhibition of cathepsin G at pH 7.5 in HEPES buffer containing 200 mM NaCl with substrate Suc-Ala-Ala-Pro-Phe-pNA.
Summary of the method: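 Wells pre-equilibrated at 37 °C >10 min before enzyme start. A405 followed 15 min. Eight concentrations over a 200-fold span. Ki from competitive fit of vi/vc versus [I].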

[2] = biological target: T3, Neutrophil elastase (Homo sapiens); conditions: 0.5 uM
[3] = biological target: T3, Neutrophil elastase (Homo sapiens); conditions: 0.2 uM
[4] = biological target: T3, Neutrophil elastase (Homo sapiens); conditions: 1 uM
Neutrophil elastase [5] = biological target: T1, Neutrophil elastase; assay: Binding Affinity to inhibit HLE
Summary of the method: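 Purified human leukocyte elastase (3 nM final) with 10 µM […] (below Km 200 µM) in 50 mM HEPES, 200 mM NaCl, pH 7.5, 0.3% DMSO. Inhibitor and substrate pre-equilibrated at 37 °C for >10 min, then enzyme added. A405 read for 15 min. Eight inhibitor levels spanning a 200-fold range. Ki from fit of vi/vc to the competitive-inhibition equation.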

[6] = substrate: O=C(O)COc1cc(Cc2cc(OCc3ccccc3)c(Cc3cc(OCc4ccccc4)c(Cc4cc(OCc5ccccc5)c(Cc5cc(OCc6ccccc6)c(Cc6cc(O)ccc6OCC(=O)O)cc5OCC(=O)O)cc4OCC(=O)O)cc3OCC(=O)O)cc2OCC(=O)O)c(OCc2ccccc2)cc1CO; conditions: 1 uM
[7] = substrate: O=C(O)COc1cc(Cc2cc(OCc3ccccc3)c(Cc3cc(OCc4ccccc4)c(Cc4cc(OCc5ccccc5)c(Cc5cc(OCc6ccccc6)c(Cc6cc(O)ccc6OCC(=O)O)cc5OCC(=O)O)cc4OCC(=O)O)cc3OCC(=O)O)cc2OCC(=O)O)c(OCc2ccccc2)cc1CO; conditions: 0.5 uM
[8] = substrate: O=C(O)COc1cc(Cc2cc(OCc3ccccc3)c(Cc3cc(OCc4ccccc4)c(Cc4cc(OCc5ccccc5)c(Cc5cc(OCc6ccccc6)c(Cc6cc(O)ccc6OCC(=O)O)cc5OCC(=O)O)cc4OCC(=O)O)cc3OCC(=O)O)cc2OCC(=O)O)c(OCc2ccccc2)cc1CO; conditions: 0.2 uM

| Ki (Prothrombin) [µM] | Ki (Neutrophil elastase [1]) [µM] | Ki (Cathepsin G) [µM] | Molecule | further results |
| --- | --- | --- | --- | --- |
| > 15 | 8.3 | > 15 | O=C(O)COc1cc(Cc2cc(OCc3ccccc3)c(Cc3cc(OCc4ccccc4)c(Cc4cc(O)ccc4OCC(=O)O)cc3OCC(=O)O)cc2OCC(=O)O)c(OCc2ccccc2)cc1CO |  |
| > 15 | 0.12 | > 15 | O=C(O)COc1cc(Cc2cc(OCc3ccccc3)c(Cc3cc(OCc4ccccc4)c(Cc4cc(OCc5ccccc5)c(Cc5cc(OCc6ccccc6)c(Cc6cc(O)ccc6OCC(=O)O)cc5OCC(=O)O)cc4OCC(=O)O)cc3OCC(=O)O)cc2OCC(=O)O)c(OCc2ccccc2)cc1CO | Vm [2]: 0.2 µM; Vm [3]: 0.2 µM; Vm [4]: 0.2 µM; Ki (Neutrophil elastase [5]): 0.19 µM |
|  | 1.3 |  | CC(C)(C)c1cc2c(OCC(=O)O)c(c1)Cc1cc(C(C)(C)C)cc(c1OCC(=O)O)Cc1cc(C(C)(C)C)cc(c1OCC(=O)O)Cc1cc(C(C)(C)C)cc(c1OCC(=O)O)Cc1cc(C(C)(C)C)cc(c1OCC(=O)O)Cc1cc(C(C)(C)C)cc(c1OCC(=O)O)Cc1cc(C(C)(C)C)cc(c1OCC(=O)O)Cc1cc(C(C)(C)C)cc(c1OCC(=O)O)C2 |  |
| 1.7 | 0.1 | > 15 | COc1ccc(OCC(=O)O)c(Cc2cc(OCCCc3ccccc3)c(Cc3cc(OCC(=O)O)c(Cc4cc(OCCCc5ccccc5)c(Cc5cc(OCC(=O)O)c(Cc6cc(OCCCc7ccccc7)c(C)cc6OC)cc5OC)cc4OC)cc3OC)cc2OC)c1 |  |
| 0.75 | 0.13 | > 15 | O=C(O)COc1cc(Cc2cc(OCc3ccccc3)c(Cc3cc(OCc4ccccc4)c(Cc4cc(OCc5ccccc5)c(Cc5cc(O)ccc5OCC(=O)O)cc4OCC(=O)O)cc3OCC(=O)O)cc2OCC(=O)O)c(OCc2ccccc2)cc1CO |  |
| > 15 | 0.02 | > 15 | COc1ccc(OCC(=O)O)c(Cc2cc(OCC3CCCCC3)c(Cc3cc(OCC(=O)O)c(Cc4cc(OCC5CCCCC5)c(Cc5cc(OCC(=O)O)c(Cc6cc(OCC7CCCCC7)c(C)cc6OC)cc5OC)cc4OC)cc3OC)cc2OC)c1 |  |
| 1.4 | 0.017 | > 15 | COc1ccc(OCC(=O)O)c(Cc2cc(OCCCCCc3ccccc3)c(Cc3cc(OCC(=O)O)c(Cc4cc(OCCCCCc5ccccc5)c(Cc5cc(OCC(=O)O)c(Cc6cc(OCCCCCc7ccccc7)c(C)cc6OC)cc5OC)cc4OC)cc3OC)cc2OC)c1 |  |
| > 15 | 1.3 | > 15 | COc1ccc(OCC(=O)O)c(Cc2cc(O)c(Cc3cc(OCC(=O)O)c(Cc4cc(O)c(Cc5cc(OCC(=O)O)c(Cc6cc(O)c(C)cc6OC)cc5OC)cc4OC)cc3OC)cc2OC)c1 |  |
| > 15 | 0.2 | 1.5 | COc1cc(CO)c(OCc2ccccc2)cc1Cc1cc(OC)c(Cc2cc(OC)c(Cc3cc(OC)c(Cc4cc(OC)c(Cc5cc(O)ccc5OCC(=O)O)cc4OCc4ccccc4)cc3OCC(=O)O)cc2OCc2ccccc2)cc1OCC(=O)O |  |
| 0.24 | 1 | > 15 | COCCOCOc1cc(Cc2cc(OC)c(Cc3cc(OC)c(Cc4cc(OC)c(Cc5cc(OC)c(Cc6cc(OC)ccc6OCC(=O)O)cc5OCOCCOC)cc4OCC(=O)O)cc3OCOCCOC)cc2OCC(=O)O)c(OC)cc1C |  |
|  |  |  | Neutrophil elastase (Homo sapiens), P08246 (protein) MTLGRRLACLFLACVLPALLLGGTALASEIVGGRRARPHAWPFMVSLQLRGGHFCGATLIAPNFVMSAAHCVANVNVRAVRVVLGAHNLSRREPTRQVFAVQRIFENGYDPVNLLNDIVILQLNGSATINANVQVAQLPAQGRRLGNGVQCLAMGWGLLGRNRGIASVLQELNVTVVTSLCRRSNVCTLVRGRQAGVCFGDSGSPLVCNGLIHGIASFVRGGCASGLYPDAFAPVAQFVNWIDSIIQRSEDNPCPHPRDPDPASRTH | Km [6]: 2.3 µM; Km [7]: 1.1 µM; Km [8]: 0.77 µM |
